# ChEMBL document CHEMBL1629614, “Inhibition of methionyl-tRNA synthetase by REP8839 and effects of resistance mutations on enzyme activity” (Antimicrob Agents Chemother, 2009)
# Where a chain is given by its changes, count along the chain named. Names and notes keep the numbering of the source.
# B1: Methionine--tRNA ligase (Staphylococcus aureus subsp. aureus MW2), Q8NY00 I57N,I238F (protein)
# chain: MAKETFYITTPIYYPSGNLHIGHAYSTVAGDVIARYKRMQGYDVRYLTGTDEHGQKNQEKAQKAGKTEIEYLDEMIAGIKQLWAKLEISNDDFIRTTEERHKHVVEQVFERLLKQGDIYLGEYEGWYSVPDETYYTESQLVDPQYENGKIIGGKSPDSGHEVELVKEESYFFNISKYTDRLLEFYDQNPDFIQPPSRKNEMINNFIKPGLADLAVSRTSFNWGVHVPSNPKHVVYVWFDALVNYISALGYLSDDESLFNKYWPADIHLMAKEIVRFHSIIWPILLMALDLPLPKKVFAHGWILMKDGKMSKSKGNVVDPNILIDRYGLDATRYYLMRELPFGSDGVFTPEAFVERTNFDLANDLGNLVNRTISMVNKYFDGELPAYQGPLHELDEEMEAMALETVKSYTESMESLQFSVALSTVWKFISRTNKYIDETTPWVLAKDDSQKDMLGNVMAHLVENIRYAAVLLRPFLTHAPKEIFEQLNINNPQFMEFSSLEQYGVLTESIMVTGQPKPIFPRLDSEAEIAYIKESMQPPATEEEKEEIPSKPQIDIKDFDKVEIKAATIINAEHVKKSDKLLKIQVDLDSEQRQIVSGIAKFYTPDDIIGKKVAVVTNLKPAKLMGQKSEGMILSAEKDGVLTLVSLPSAIPNGAVIK
# B2: Methionine--tRNA ligase (Staphylococcus aureus subsp. aureus MW2), Q8NY00 I57N,A247E (protein)
# chain: B1 chain with F238I, A247E
# B3: Methionine--tRNA ligase (Staphylococcus aureus subsp. aureus MW2), Q8NY00 I57N,G54S (protein)
# chain: B1 chain with G54S, F238I
# B4: Methionine--tRNA ligase (Staphylococcus aureus subsp. aureus MW2), Q8NY00 G54A,A64P (protein)
# chain: B1 chain with G54A, N57I, A64P, F238I
# Columns and labels:
# [1] = compound: C=C(F)c1sc(CNCCCNc2cc(=O)c3ccccc3[nH]2)c(C)c1Br; assay: Activity of Staphylococcus aureus MetRS I57N, I238F mutant by ATP:PPi exchange assay in presence of ATP
# Summary of the method: (§1)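 Purified S. aureus MetRS (wild type or mutant; E. coli-expressed, ammonium sulfate cut, anion exchange) at 30 nM. ATP:PPi exchange at 30°C in 100 mM Tris-HCl pH 8.0, 5–10 mM Mg acetate, 80 mM KCl, 2.5 mM DTT, [32P]PPi plus cold PPi equal to ATP. Quenched with EDTA over 1–10 min, PEI-cellulose TLC, phosphorimager. Initial velocities versus varied ATP or methionine fit to Michaelis-Menten.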
# [2] = compound: C=C(F)c1sc(CNCCCNc2cc(=O)c3ccccc3[nH]2)c(C)c1Br; assay: Ratio of Kcat to Km for Staphylococcus aureus MetRS I57N I238F mutant in presence of ATP
# Summary of the method: (§2)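 Purified recombinant S. aureus MetRS (30 nM) was assayed by ATP:PPi exchange at 30°C in Tris pH 8.0 with Mg acetate, KCl and DTT. [32P]PPi was matched to ATP, and ATP or methionine was varied. Time points from 1 to 10 min were quenched with EDTA, separated by PEI-cellulose TLC and read by phosphorimager. Initial rates were fitted to Michaelis-Menten.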
# [3] = compound: C=C(F)c1sc(CNCCCNc2cc(=O)c3ccccc3[nH]2)c(C)c1Br; assay: Activity of streptococcus aureus MetRS I57N, I238F mutant by scintillation proximity assay in presence of tRNA; conditions: Staphylococcus aureus
# [4] = compound: C=C(F)c1sc(CNCCCNc2cc(=O)c3ccccc3[nH]2)c(C)c1Br; assay: Ratio of Kcat to Km for Staphylococcus aureus MetRS I57N I238F mutant in presence of tRNA
# Summary of the method: (§3)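 Purified recombinant S. aureus MetRS was assayed by tRNA aminoacylation at 30°C for 1 to 7.5 min to obtain initial rates. Buffer was Tris pH 8.0 with Mg acetate, 2.5 mM ATP, KCl, DTT, BSA, [3H]methionine and crude E. coli tRNA. Reactions were EDTA-stopped, and charged tRNA was read by scintillation proximity with polylysine beads at pH 2.0.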
# [5] = compound: C=C(F)c1sc(CNCCCNc2cc(=O)c3ccccc3[nH]2)c(C)c1Br; assay: Ratio of Kcat to Km for Staphylococcus aureus MetRS I57N I238F mutant in presence of methionine; summary of the method: as §2
# [6] = compound: C=C(F)c1sc(CNCCCNc2cc(=O)c3ccccc3[nH]2)c(C)c1Br; assay: Activity of Staphylococcus aureus MetRS I57N, I238F mutant by ATP:PPi exchange assay in presence of methionine; summary of the method: as §1
# [7] = compound: C=C(F)c1sc(CNCCCNc2cc(=O)c3ccccc3[nH]2)c(C)c1Br; assay: Ratio of Kcat to Km for Staphylococcus aureus MetRS I57N A247E mutant in presence of methionine; summary of the method: as §2
# [8] = compound: C=C(F)c1sc(CNCCCNc2cc(=O)c3ccccc3[nH]2)c(C)c1Br; assay: Activity of Staphylococcus aureus MetRS I57N, A247E mutant by ATP:PPi exchange assay in presence of methionine; summary of the method: as §1
# [9] = compound: C=C(F)c1sc(CNCCCNc2cc(=O)c3ccccc3[nH]2)c(C)c1Br; assay: Activity of Staphylococcus aureus MetRS I57N, A247E mutant by ATP:PPi exchange assay in presence of ATP; summary of the method: as §1
# [10] = compound: C=C(F)c1sc(CNCCCNc2cc(=O)c3ccccc3[nH]2)c(C)c1Br; assay: Ratio of Kcat to Km for Staphylococcus aureus MetRS I57N A247E mutant in presence of tRNA; summary of the method: as §3
# [11] = compound: C=C(F)c1sc(CNCCCNc2cc(=O)c3ccccc3[nH]2)c(C)c1Br; assay: Ratio of Kcat to Km for Staphylococcus aureus MetRS I57N A247E mutant in presence of ATP; summary of the method: as §2
# [12] = compound: C=C(F)c1sc(CNCCCNc2cc(=O)c3ccccc3[nH]2)c(C)c1Br; assay: Activity of streptococcus aureus MetRS I57N, A247E mutant by scintillation proximity assay in presence of tRNA; conditions: Staphylococcus aureus
# [13] = compound: C=C(F)c1sc(CNCCCNc2cc(=O)c3ccccc3[nH]2)c(C)c1Br; assay: Ratio of Kcat to Km for Staphylococcus aureus MetRS I57N G54S mutant in presence of ATP; summary of the method: as §2
# [14] = compound: C=C(F)c1sc(CNCCCNc2cc(=O)c3ccccc3[nH]2)c(C)c1Br; assay: Ratio of Kcat to Km for Staphylococcus aureus MetRS I57N G54S mutant in presence of methionine; summary of the method: as §2
# [15] = compound: C=C(F)c1sc(CNCCCNc2cc(=O)c3ccccc3[nH]2)c(C)c1Br; assay: Activity of streptococcus aureus MetRS I57N, G54S mutant by scintillation proximity assay in presence of tRNA; conditions: Staphylococcus aureus
# [16] = compound: C=C(F)c1sc(CNCCCNc2cc(=O)c3ccccc3[nH]2)c(C)c1Br; assay: Activity of Staphylococcus aureus MetRS I57N, G54S mutant by ATP:PPi exchange assay in presence of ATP; summary of the method: as §1
# [17] = compound: C=C(F)c1sc(CNCCCNc2cc(=O)c3ccccc3[nH]2)c(C)c1Br; assay: Activity of Staphylococcus aureus MetRS I57N, G54S mutant by ATP:PPi exchange assay in presence of methionine; summary of the method: as §1
# [18] = compound: C=C(F)c1sc(CNCCCNc2cc(=O)c3ccccc3[nH]2)c(C)c1Br; assay: Ratio of Kcat to Km for Staphylococcus aureus MetRS I57N G54S mutant in presence of tRNA; summary of the method: as §3
# [19] = compound: C=C(F)c1sc(CNCCCNc2cc(=O)c3ccccc3[nH]2)c(C)c1Br; assay: Ratio of Kcat to Km for Staphylococcus aureus MetRS G54A A64P mutant in presence of ATP; summary of the method: as §2
# [20] = compound: C=C(F)c1sc(CNCCCNc2cc(=O)c3ccccc3[nH]2)c(C)c1Br; assay: Activity of streptococcus aureus MetRS G54A, A64P mutant by scintillation proximity assay in presence of tRNA; conditions: Staphylococcus aureus
# [21] = compound: C=C(F)c1sc(CNCCCNc2cc(=O)c3ccccc3[nH]2)c(C)c1Br; assay: Activity of Staphylococcus aureus MetRS G54A, A64P mutant by ATP:PPi exchange assay in presence of ATP; summary of the method: as §1
# [22] = compound: C=C(F)c1sc(CNCCCNc2cc(=O)c3ccccc3[nH]2)c(C)c1Br; assay: Activity of Staphylococcus aureus MetRS G54A, A64P mutant by ATP:PPi exchange assay in presence of methionine; summary of the method: as §1
# [23] = compound: C=C(F)c1sc(CNCCCNc2cc(=O)c3ccccc3[nH]2)c(C)c1Br; assay: Ratio of Kcat to Km for Staphylococcus aureus MetRS G54A A64P mutant in presence of tRNA; summary of the method: as §3
# [24] = compound: C=C(F)c1sc(CNCCCNc2cc(=O)c3ccccc3[nH]2)c(C)c1Br; assay: Ratio of Kcat to Km for Staphylococcus aureus MetRS G54A A64P mutant in presence of methionine; summary of the method: as §2
protein,measurement,setting,value
B1,Km,[1],1610 µM
same,kcat/Km,[2],8000 M⁻¹ s⁻¹
same,Km,[3],0.89 µM
same,kcat,[3],0.066 s⁻¹
same,kcat/Km,[4],74000 M⁻¹ s⁻¹
same,kcat/Km,[5],150000 M⁻¹ s⁻¹
same,Km,[6],85 µM
same,kcat,[6],13 s⁻¹
B2,kcat/Km,[7],40000 M⁻¹ s⁻¹
same,Km,[8],250 µM
same,kcat,[8],11 s⁻¹
same,Km,[9],2230 µM
same,kcat/Km,[10],18000 M⁻¹ s⁻¹
same,kcat/Km,[11],5000 M⁻¹ s⁻¹
same,Km,[12],0.45 µM
same,kcat,[12],0.008 s⁻¹
B3,kcat/Km,[13],8000 M⁻¹ s⁻¹
same,kcat/Km,[14],20000 M⁻¹ s⁻¹
same,Km,[15],0.41 µM
same,kcat,[15],0.002 s⁻¹
same,Km,[16],765 µM
same,Km,[17],360 µM
same,kcat,[17],6 s⁻¹
same,kcat/Km,[18],5000 M⁻¹ s⁻¹
B4,kcat/Km,[19],1000 M⁻¹ s⁻¹
same,Km,[20],0.57 µM
same,kcat,[20],0.001 s⁻¹
same,Km,[21],760 µM
same,Km,[22],1070 µM
same,kcat,[22],1 s⁻¹
same,kcat/Km,[23],2000 M⁻¹ s⁻¹
same,kcat/Km,[24],1000 M⁻¹ s⁻¹
